In ChEMBL document CHEMBL1124180, “Asymmetric synthesis and properties of the enantiomers of the antibacterial agent 7-(3-aminopyrrolidin-1-yl)-1-(2,4-difluorophenyl)-1,4-dihydro-6- fluoro-4-oxo-1,8-naphthyridine-3-carboxylic acid hydrochloride” (J Med Chem, 1988):
Values after ≈ are worked out from the molar mass of the structure shown.

Legend:
Assay type in all cases: functional
[1] = system: Bacteroides thetaiotaomicron; test: In vitro activity against Bacteroides thetaiotaomicron (ATCC 29742)
Outline: (§1)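 MIC determined under anaerobic conditions on Wilkins-Chalgren agar.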

[2] = system: Peptoniphilus asaccharolyticus; test: In vitro activity against Peptococcus asaccharolyticus (ATCC 14963).; outline: as §1
[3] = system: Bacteroides thetaiotaomicron; test: In vitro activity against Bacteroides thetaiotaomicron (106); outline: as §1
Peptostreptococcus = test: In vitro activity against Peptostreptococcus sp.(TB-11)
Outline: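 MIC for anaerobic bacteria, measured on Wilkins-Chalgren agar.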

[4] = system: Bacteroides thetaiotaomicron; test: In vitro activity against Bacteroides thetaiotaomicron (SFM2975-2); outline: as §1
Prevotella bivia = test: In vitro activity against Bacteroides bivius(B 6140); outline: as §1
Finegoldia magna = test: In vitro activity against Peptococcus magnus (ATCC 29328); outline: as §1
[5] = system: Bacteroides thetaiotaomicron; test: In vitro activity against thetaiotaomicron (ATCC 29741)
Outline: (§2)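 Anaerobic MICs measured by agar dilution on Wilkins-Chalgren agar.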

Phocaeicola vulgatus [6] = test: In vitro activity against Bacteroides vulgatus(SFBC 2375); outline: as §1
Bacteroides fragilis [7] = test: In vitro activity against Bacteroides fragilis (SFM2906A); outline: as §1
Clostridioides difficile [8] = test: In vitro activity against Clostridium difficile (ATCC 9689)
Clostridium perfringens [9] = test: In vitro activity against Clostridium perfringens (SFBC 2026)
Bacteroides fragilis [10] = test: In vitro activity against Bacteroides fragilis (SFM2975-7); outline: as §1
Thomasclavelia ramosa = test: In vitro activity against Clostridium ramosum (7); outline: as §1
Veillonella parvula = test: In vitro activity against Veillonella parvula (ATCC 10790); outline: as §2
Bacteroides fragilis [11] = test: In vitro activity against Bacteroides fragilis (105AT25285); outline: as §1
Clostridium perfringens [12] = test: In vitro activity against Clostridium perfringens (104AT13124)
Bacteroides fragilis [13] = test: In vitro activity against Bacteroides fragilis (784); outline: as §1
Bacteroides fragilis [14] = test: In vitro activity against Bacteroides fragilis (UC-2); outline: as §1
[15] = system: Prevotella melaninogenica; test: In vitro activity against Bacteroides melaninogenicus (ATCC 25845).; outline: as §1
Prevotella disiens = test: In vitro activity against Bacteroides disiens (ATCC 29426); outline: as §1
Parvimonas micra = test: In vitro activity against Peptostreptococcus micros (ATCC 33270).; outline: as §1
Phocaeicola vulgatus [16] = test: In vitro activity against Bacteroides vulgatus(792); outline: as §1
Fusobacterium nucleatum = test: In vitro activity against Fusobacterium nucleatum (ATCC 25586); outline: as §1
Clostridioides difficile [17] = test: In vitro activity against Clostridium difficile (ATCC 17857)
Hoylesella loescheii = test: In vitro activity against Bacteroides loescheii (ATCC 15930).; outline: as §1

`CCC[C@@H]1C[C@@H](C(=O)N[C@@H]([C@H]2O[C@H](SC)[C@H](O)[C@@H](O)[C@H]2O)[C@H](C)Cl)N(C)C1` [CLINDAMYCIN] showed an MIC [1] of 4 µg/mL (≈ 9.41 µM), an MIC [2] of 0.06 µg/mL (≈ 0.141 µM) and an MIC [3] of 4 µg/mL (≈ 9.41 µM). The MIC (Peptostreptococcus) was 0.06 µg/mL (≈ 0.141 µM), the MIC [4] was 0.5 µg/mL (≈ 1.18 µM) and the MIC (Prevotella bivia) was < 0.015 µg/mL. For the same molecule, the MIC (Finegoldia magna) was 1 µg/mL (≈ 2.35 µM), the MIC [5] was 8 µg/mL (≈ 18.8 µM) and the MIC (Phocaeicola vulgatus [6]) was < 0.015 µg/mL. It also gave an MIC (Bacteroides fragilis [7]) of 0.5 µg/mL (≈ 1.18 µM), an MIC (Clostridioides difficile [8]) of 4 µg/mL (≈ 9.41 µM) and an MIC (Clostridium perfringens [9]) of 0.25 µg/mL (≈ 0.588 µM). For the same molecule, the MIC (Bacteroides fragilis [10]) was 2 µg/mL (≈ 4.71 µM), the MIC (Thomasclavelia ramosa) was 1 µg/mL (≈ 2.35 µM) and the MIC (Veillonella parvula) was 0.06 µg/mL (≈ 0.141 µM). The MIC (Bacteroides fragilis [11]) was 2 µg/mL (≈ 4.71 µM), the MIC (Clostridium perfringens [12]) was 0.03 µg/mL (≈ 0.0706 µM) and the MIC (Bacteroides fragilis [13]) was 1 µg/mL (≈ 2.35 µM). For the same molecule, the MIC (Bacteroides fragilis [14]) was 0.5 µg/mL (≈ 1.18 µM), the MIC [15] was 0.03 µg/mL (≈ 0.0706 µM) and the MIC (Prevotella disiens) was < 0.015 µg/mL. The MIC (Parvimonas micra) was 0.06 µg/mL (≈ 0.141 µM), the MIC (Phocaeicola vulgatus [16]) was < 0.015 µg/mL and the MIC (Fusobacterium nucleatum) was 0.25 µg/mL (≈ 0.588 µM). For the same molecule, the MIC (Clostridioides difficile [17]) was 8 µg/mL (≈ 18.8 µM) and the MIC (Hoylesella loescheii) was 0.5 µg/mL (≈ 1.18 µM).
